≈ marks a conversion by molar mass, not a printed value. Calls of active or inactive are those of the source. No cut-off for these calls is given here.
Assays:
Bacillus subtilis [1] = experiment: Disruption of inner membrane integrity in Bacillus subtilis 168 ATCC 23857 measured by luciferase based bioluminescence assay; assay type: functional
Summary of the method: (§1)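 Biosensor strains express click-beetle luciferase (lucGR), whose light output needs externally added D-luciferin; light rises when a damaged membrane lets substrate in. Cell suspension with 1 mM D-luciferin is added to the analytes, and luminescence is read every second for 180 s. Signal is normalized to an untreated water control. Cell density is about 100-fold that of the MIC assay, with at least three independent experiments.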

Escherichia coli [2] = experiment: Disruption of inner membrane integrity in Escherichia coli K12 (ATCC MC1061) transfected with pCGLS-1 measured by luciferase based bioluminescence assay; assay type: functional; summary of the method: as §1
Pseudomonas aeruginosa = experiment: Antibacterial activity against Pseudomonas aeruginosa ATCC 27853 incubated for 48 hrs and measured by broth microdilution assay; assay type: functional
Summary of the method: (§2)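 MICs in µg/mL were measured against the reference strains S. aureus ATCC 9144, B. subtilis 168, E. coli ATCC 25922 and P. aeruginosa ATCC 27853. Compounds were tested as di-TFA salts.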

Escherichia coli [3] = experiment: Antibacterial activity against Escherichia coli ATCC 25922 incubated for 48 hrs and measured by broth microdilution assay; assay type: functional; summary of the method: as §2
[4] = Selectivity index, ratio HC50 for hemolytic activity in human RBC to MIC for antibacterial activity against Bacillus subtilis 168; assay type: toxicity; settings: human red blood cells (erythrocytes)
Summary of the method: (§3)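 SI is the ratio of RBC lysis EC50 to MIC for each reference strain.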

Bacillus subtilis [5] = experiment: Antibacterial activity against Bacillus subtilis 168 incubated for 48 hrs and measured by broth microdilution assay; assay type: functional; summary of the method: as §2
[6] = (§4) Hemolytic activity in human RBC measured after 1 hr by microplate reader method; assay type: toxicity, cell-based, Erythrocyte; settings: human, human red blood cells (erythrocytes)
Summary of the method: (§5)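 Human red blood cell lysis was used as the cytotoxicity read-out, expressed as EC50 in µg/mL. The highest concentration tested was 500 µM. Compounds were tested as di-TFA salts.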

Staphylococcus aureus = experiment: Antibacterial activity against Staphylococcus aureus ATCC 9144 incubated for 48 hrs and measured by broth microdilution assay; assay type: functional; summary of the method: as §2
[7] = Selectivity index, ratio HC50 for hemolytic activity in human RBC to MIC for antibacterial activity against Staphylococcus aureus ATCC 9144; assay type: toxicity; settings: human red blood cells (erythrocytes); summary of the method: as §3
[8] = Selectivity index, ratio HC50 for hemolytic activity in human RBC to MIC for antibacterial activity against Escherichia coli ATCC 25922; assay type: toxicity; settings: human red blood cells (erythrocytes); summary of the method: as §3
[9] = Selectivity index, ratio HC50 for hemolytic activity in human RBC to MIC for antibacterial activity against Pseudomonas aeruginosa ATCC 27853; assay type: toxicity; settings: human red blood cells (erythrocytes); summary of the method: as §3
[10] = Solubility in pure water; assay type: physicochemical
Bacillus subtilis [11] = experiment: Antibacterial activity against Bacillus subtilis 168 (ATCC 23857) expressing lux operon in sacA locus (PliaG) assessed as decrease in bacterial viability at 3.2 to 51.2 ug/ml; assay type: functional, organism-based; settings: dose 3.2-51.2 µg/ml
Summary of the method: (§6)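 Biosensor strains (B. subtilis 168; E. coli K12) carry the Photorhabdus luminescens lux operon, so no substrate is added. Cell suspension, about 100-fold denser than in the MIC assay, was added to the analytes. Light was read every second for 180 s, normalized to an untreated water control and reported as RLU. At least three independent experiments were run.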

Escherichia coli [12] = experiment: Disruption of outer membrane integrity in Escherichia coli K12 (ATCC MC1061) transfected with pCGLS-1 at 3.2 ug/ml measured by NPN based fluorescence assay; assay type: functional, organism-based; settings: dose 3.2 µg/ml, DDE = dose-dependent effect
Summary of the method: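 E. coli K12 outer membrane permeability was measured by 1-N-phenylnaphthylamine uptake. Cell suspension with 20 µM NPN was added to the analytes. Fluorescence was read every second for 180 s, normalized to an untreated water control and reported as RFU. At least three independent experiments were run.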

Escherichia coli [13] = experiment: Antibacterial activity against in Escherichia coli K12 (ATCC MC1061) transfected with pCGLS-1 assessed as decrease in cell viability at 25.6 to 51.2 ug/ml measured by NPN based fluorescence assay; assay type: functional, organism-based; settings: dose 25.6-51.2 µg/ml
Summary of the method: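 At the end of the NPN outer membrane assay in E. coli K12, a 10 µL sample was spotted on an agar plate to assess bacterial viability.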

Escherichia coli [14] = experiment: Disruption of inner membrane integrity in Escherichia coli K12 (ATCC MC1061) transfected with pCGLS-1 at 6.4 to 12.8 times MIC measured by luciferase based bioluminescence assay; assay type: functional, organism-based; settings: DDE = dose-dependent effect
Summary of the method: (§7)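 Membrane integrity was read with click beetle lucGR luciferase biosensor strains. Cell suspension containing 1 mM D-luciferin was added to the analytes. Luminescence was read every second for 180 s, normalized to an untreated water control and reported as RLU. At least three independent experiments were run.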

Bacillus subtilis [15] = experiment: Disruption of inner membrane integrity in Bacillus subtilis 168 (ATCC 23857) at 1.56 to 50 ug/ml measured by luciferase based bioluminescence assay; assay type: functional, organism-based; settings: dose 1.56-50 µg/ml; summary of the method: as §7
Escherichia coli [16] = experiment: Antibacterial activity against Escherichia coli K12 (ATCC MC1061) transfected with pCGLS-1 assessed as decrease in bacterial viability at 3.2 to 51.2 ug/ml; assay type: functional, organism-based; settings: dose 3.2-51.2 µg/ml; summary of the method: as §6
Erythrocyte = experiment: as §4; assay type: toxicity, cell-based; settings: erythrocyte; summary of the method: as §5

SMILES	MIC (Bacillus subtilis [1]) [µg/mL]	MIC (Escherichia coli [2]) [µg/mL]	MIC (Pseudomonas aeruginosa) [µg/mL]	MIC (Escherichia coli [3]) [µg/mL]	selectivity ratio [4]	MIC (Bacillus subtilis [5]) [µg/mL]	EC50 at 1 h [6] [µg/mL]	MIC (Staphylococcus aureus) [µg/mL]	selectivity ratio [7]	selectivity ratio [8]	selectivity ratio [9]	solubility [10] [µg/mL]	Activity (Bacillus subtilis [11])	Activity (Escherichia coli [12])	Activity (Escherichia coli [13])	Activity (Escherichia coli [14])	Activity (Bacillus subtilis [15])	Activity (Escherichia coli [16])	EC50 (Erythrocyte) [µg/mL]
N=C(NCCCCCCNC(=N)NC(=N)Nc1ccc(Cl)cc1)NC(=N)Nc1ccc(Cl)cc1 [CHLORHEXIDINE]	1.5 (≈ 2.97 µM)	1.5 (≈ 2.97 µM)																	
N=C(N)NCCCCN1C(=O)N(CCCCNC(=N)N)C(=O)C(Cc2cc(Br)cc(Br)c2)(Cc2ccc3ccccc3n2)C1=O.O=C(O)C(F)(F)F.O=C(O)C(F)(F)F (stereo not given)			32	32	113	4	450	2	225										
O=C([O-])C(F)(F)F.O=C([O-])C(F)(F)F.O=C1N(CCCC[n+]2ccccc2)C(=O)C(Cc2cc(Br)cc(Br)c2)(Cc2cc(Br)cc(Br)c2)C(=O)N1CCCC[n+]1ccccc1			128	8	> 140	4	> 559	2	> 280	> 70									
C[N+](C)(C)CCCCN1C(=O)N(CCCC[N+](C)(C)C)C(=O)C(Cc2cc(Br)cc(Br)c2)(Cc2cc(Br)cc(Br)c2)C1=O.O=C([O-])C(F)(F)F.O=C([O-])C(F)(F)F			256	128	> 67	8	> 539	4	> 135										
NCCCN1C(=O)N(CCCN)C(=O)C(Cc2cc(C(F)(F)F)cc(C(F)(F)F)c2)(Cc2cc(C(F)(F)F)cc(C(F)(F)F)c2)C1=O.O=C(O)C(F)(F)F.O=C(O)C(F)(F)F			8	8	46	4	176	8	23	23	23	< 1000							
N=C(N)NCCCCN1C(=O)N(CCCCNC(=N)N)C(=O)C(Cc2ccc(C(F)(F)F)cc2)(Cc2cc(Br)cc(Br)c2)C1=O.O=C(O)C(F)(F)F.O=C(O)C(F)(F)F (stereo not given)			16	2	40	4	161	2	81	81	10		Active	Dde	Active	Dde	Active	Active	
NCCCCN1C(=O)N(CCCCN)C(=O)C(Cc2cc(Br)cc(Br)c2)(Cc2cc(Br)cc(Br)c2)C1=O.O=C(O)C(F)(F)F.O=C(O)C(F)(F)F			8	4	40	2	79	4	20	20	10								
N=C(N)NCCCN1C(=O)N(CCCNC(=N)N)C(=O)C(Cc2cc(C(F)(F)F)cc(C(F)(F)F)c2)(Cc2cc(C(F)(F)F)cc(C(F)(F)F)c2)C1=O.O=C(O)C(F)(F)F.O=C(O)C(F)(F)F			16	8	222	2		4	111	56	28	< 1000							445
N=C(N)NCCCN1C(=O)N(CCCNC(=N)N)C(=O)C(Cc2ccc3cc(Br)ccc3n2)(Cc2ccc3cc(Br)ccc3n2)C1=O.O=C(O)C(F)(F)F.O=C(O)C(F)(F)F			> 128	64	> 124	4	> 497	8	> 62										

Reference: ChEMBL document CHEMBL5108036, “A concise SAR-analysis of antimicrobial cationic amphipathic barbiturates for an improved activity-toxicity profile” (Eur J Med Chem, 2022)
